Measured values reported in ChEMBL document CHEMBL4732226, “Discovery of a potent G-protein-coupled receptor 119 agonist for the treatment of type 2 diabetes” (Bioorg Med Chem, 2021).
pEC50: −log10 of the molar value.

Assays:
[1] = molecular target: T1, Glucose-dependent insulinotropic receptor (Homo sapiens, UniProt Q8TDV5); test: Agonist activity at human GPR119 stably transfected in CHO-K1 cells assessed as increase in cAMP stimulation after 1 hr by enzyme immunoassay; assay type: functional, cell-based; settings: for pEC50: read-out: EC50; for EC50: cho-k1
T1 sequence (Q8TDV5 whole entry): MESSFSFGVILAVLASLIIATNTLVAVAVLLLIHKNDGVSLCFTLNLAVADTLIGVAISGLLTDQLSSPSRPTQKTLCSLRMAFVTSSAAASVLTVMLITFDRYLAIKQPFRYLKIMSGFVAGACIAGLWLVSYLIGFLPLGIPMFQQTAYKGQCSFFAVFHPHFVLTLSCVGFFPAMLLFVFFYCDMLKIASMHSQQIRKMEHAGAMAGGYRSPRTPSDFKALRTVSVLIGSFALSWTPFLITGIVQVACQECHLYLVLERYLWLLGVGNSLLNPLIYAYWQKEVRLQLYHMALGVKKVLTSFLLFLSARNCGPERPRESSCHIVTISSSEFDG

[2] = molecular target: T2, Glucose-dependent insulinotropic receptor (Homo sapiens) (UniProt Q8TDV5); test: Agonist activity at human GPR119 stably transfected in CHO-K1 cells assessed as increase in cAMP stimulation after 1 hr by enzyme immunoassay relative to AR231453; assay type: functional, cell-based
T2 sequence (whole entry): T1 sequence (Q8TDV5 whole entry)

Mus musculus = test: Antidiabetic activity in glucose-stimulated […] mouse assessed as reduction in blood glucose level at 50 mg/kg, po pretreated for 30 mins followed by glucose-stimulation and measured up to 120 mins by OGTT method relative to control; assay type: functional; parameters: scale not given: the % may be the effect or the level left; settings: 0.5 h
Procedure, shortened: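 C57 mice aged 6–8 weeks were grouped by non-fasting glucose and fasted overnight. Single oral dose of 50 mg/kg; 30 min later basal bleed and oral glucose 3 g/kg. Serum glucose taken at 20, 40, 60 and 120 min. Change in glucose AUC calculated.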

[3] = Tmax in Sprague-Dawley rat at 25 mg/kg, po up to 24 hrs; assay type: ADME, organism-based; settings: in vivo
Procedure, shortened: (§1)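 Male SD rats fasted overnight, water ad libitum, fed 4 h after dosing. Single oral gavage of 25 mg/kg as a homogeneous suspension in 0.5% Tween 80 in 0.5% Na-CMC. Blood drawn into Na-heparin tubes at 0.25, 0.5, 1, 2, 4, 6, 8 and 24 h; plasma stored at -70°C. Parameters by non-compartmental analysis, with C0 taken as zero and BLQ samples set to zero.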

[4] = Cmax in Sprague-Dawley rat at 25 mg/kg, po up to 24 hrs; assay type: ADME, organism-based; parameters: route oral, dose 25 mg/kg, time <=24; settings: in vivo; procedure, shortened: as §1
[5] = Half life in Sprague-Dawley rat at 25 mg/kg, po up to 24 hrs; assay type: ADME, organism-based; settings: in vivo; procedure, shortened: as §1
[6] = Elimination rate constant in Sprague-Dawley rat at 25 mg/kg, po up to 24 hrs; assay type: ADME, organism-based; settings: in vivo; procedure, shortened: as §1
[7] = AUC(0 to t) in Sprague-Dawley rat at 25 mg/kg, po up to 24 hrs; assay type: ADME, organism-based; parameters: route oral, dose 25 mg/kg, time <=24; settings: in vivo; procedure, shortened: as §1
[8] = AUC(0 to infinity) in Sprague-Dawley rat at 25 mg/kg, po up to 24 hrs; assay type: ADME, organism-based; parameters: route oral, dose 25 mg/kg, time <=24; settings: in vivo; procedure, shortened: as §1

Row | SMILES | pEC50 [1] | Emax ([2]; filed as agonist) | also measured
1 | CCOC(=O)N1CCC(Oc2cc(Oc3cccc(/C=C4\SC(=O)NC4=O)c3)ncn2)CC1 | 6.09 | 43.3% | 
2 | COC(=O)N1CCC(Oc2cc(Oc3cccc(/C=C4\SC(=O)NC4=O)c3)ncn2)CC1 | 5.73 |  | Emax [2]: 33.7%
3 | Cc1c(Oc2ccc(/C=C3\SC(=O)NC3=O)cc2)ncnc1OC1CCN(C(=O)OC(C)(C)C)CC1 |  | 68.8% | Activity (Mus musculus): 34.6%; Tmax [3]: 2.25 h; Cmax [4]: 835 ng/mL; half-life [5]: 4.37 h; k el at 24 h [6]: 4.44e-05 s⁻¹; AUC(0-t) at 24 h [7]: 8110 ng·h/mL; AUC(0-inf) [8]: 8310 ng·h/mL
4 | COC(=O)N1CCC(Oc2cc(Oc3ccc(/C=C4\SC(=O)NC4=O)cc3)ncn2)CC1 |  |  | EC50 [1]: Not Active
5 | Cc1c(Oc2cccc(/C=C3\SC(=O)NC3=O)c2)ncnc1OC1CCN(C(=O)OCC(C)C)CC1 |  |  | EC50 [1]: Not Active
6 | CC(C)(C)OC(=O)N1CCC(Oc2cc(Oc3ccc(/C=C4\SC(=O)NC4=O)cc3)ncn2)CC1 |  | 122% | 
7 | CCOC(=O)N1CCC(Oc2ncnc(Oc3cccc(/C=C4\SC(=O)NC4=O)c3)c2C)CC1 |  |  | EC50 [1]: Not Active
8 | COC(=O)N1CCC(Oc2ncnc(Oc3ccc(/C=C4\SC(=O)NC4=O)cc3)c2C)CC1 | 5.85 | 53.3% | 
9 | COC(=O)N1CCC(Oc2ncnc(Oc3cccc(/C=C4\SC(=O)NC4=O)c3)c2C)CC1 |  |  | EC50 [1]: Not Active

More lines, in order of rising pEC50 [1], values ahead:

Row | pEC50 [1] | Emax ([2]; filed as agonist) | SMILES | also measured
10 | 6.09 | 43.3% | Cc1c(Oc2ccc(/C=C3\SC(=O)NC3=O)cc2)ncnc1OC1CCN(C(=O)OCc2ccccc2)CC1 | 
11 | 6.10 | 51.8% | CCOC(=O)N1CCC(Oc2cc(Oc3ccc(/C=C4\SC(=O)NC4=O)cc3)ncn2)CC1 | 
12 | 6.13 | 51% | CC(C)COC(=O)N1CCC(Oc2cc(Oc3ccc(/C=C4\SC(=O)NC4=O)cc3)ncn2)CC1 | 
13 | 6.14 | 62.4% | CC(C)COC(=O)N1CCC(Oc2cc(Oc3cccc(/C=C4\SC(=O)NC4=O)c3)ncn2)CC1 | 
14 | 6.80 | 141% | CCOC(=O)N1CCC(Oc2ncnc(Oc3ccc(/C=C4\SC(=O)NC4=O)cc3)c2C)CC1 | 
15 | 6.81 | 98.3% | O=C1NC(=O)/C(=C/c2cccc(Oc3cc(OC4CCN(C(=O)OCc5ccccc5)CC4)ncn3)c2)S1 | 
16 | 6.90 | 78.3% | CC(C)(C)OC(=O)N1CCC(Oc2cc(Oc3cccc(/C=C4\SC(=O)NC4=O)c3)ncn2)CC1 | 
17 | 6.97 | 88.3% | O=C1NC(=O)/C(=C/c2ccc(Oc3cc(OC4CCN(C(=O)OCc5ccccc5)CC4)ncn3)cc2)S1 | 
18 | 6.98 | 138% | Cc1c(Oc2cccc(/C=C3\SC(=O)NC3=O)c2)ncnc1OC1CCN(C(=O)OCc2ccccc2)CC1 | 
19 | 7.12 | 70.2% | Cc1c(Oc2ccc(/C=C3\SC(=O)NC3=O)cc2)ncnc1OC1CCN(C(=O)OCC(C)C)CC1 | Activity (Mus musculus): 24%
20 | 8.22 | 100% | CC(C)c1noc(C2CCN(c3ncnc(Nc4ccc(S(C)(=O)=O)cc4F)c3[N+](=O)[O-])CC2)n1 | 
